In ChEMBL document CHEMBL4406834, “Phenylthiazoles with nitrogenous side chain: An approach to overcome molecular obesity” (Eur J Med Chem, 2019):
Converted amounts (≈) assume the structure as drawn. The source made the active and inactive calls. The calls are words filed in the database; no cut-off is given here.

Assays:
Acinetobacter baumannii [1] = assay: Antibacterial activity against Acinetobacter baumannii ATCC 19606; type: functional; conditions: ATCC 19606 = CIP 70.34 = JCM 6841
Listeria monocytogenes [2] = assay: Antibacterial activity against Listeria monocytogenes ATCC 19111 after 18 to 20 hrs by CLSI-based broth microdilution assay; type: functional
[3] = system: Staphylococcus epidermidis; assay: Antibacterial activity against methicillin-resistant Staphylococcus epidermidis NRS101 after 18 to 20 hrs by CLSI-based broth microdilution assay; type: functional
How it was run: (§1)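 Broth microdilution per CLSI. Strains grown aerobically overnight on tryptone soy agar at 37 °C, adjusted to 0.5 McFarland, then diluted in cation-adjusted Mueller-Hinton broth to about 5 × 10^5 CFU/mL. Compounds (10 mg/mL DMSO stocks) serially diluted. Incubated aerobically at 37 °C for 18-20 h. MIC is the lowest concentration with no visible growth.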

Acinetobacter baumannii [4] = assay: Bactericidal activity against Acinetobacter baumannii ATCC 19606; type: functional; conditions: ATCC 19606 = CIP 70.34 = JCM 6841
Streptococcus pneumoniae [5] = assay: Antibacterial activity against methicillin-resistant Streptococcus pneumoniae ATCC 700677 after 18 to 20 hrs by CLSI-based broth microdilution assay; type: functional; how it was run: as §1
Enterococcus faecium [6] = assay: Antibacterial activity against vancomycin-resistant Enterococcus faecium ATCC 700221 after 18 to 20 hrs by CLSI-based broth microdilution assay; type: functional; how it was run: as §1
Staphylococcus aureus [7] = assay: Antibacterial activity against methicilline-resistant Staphylococcus aureus NRS385 USA500 after 18 to 20 hrs by CLSI-based broth microdilution assay; type: functional; how it was run: as §1
Escherichia coli [8] = assay: Bactericidal activity against Escherichia coli BW25113; type: functional
Staphylococcus aureus [9] = assay: Antibiofilm activity against methicillin resistant Staphylococcus aureus NRS384 USA300 assessed as disruption of preformed biofilm at 4 x MIC incubated for 24 hrs by crystal violet staining based spectrophotometric analysis relative to control; type: functional
How it was run: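 MRSA USA300 overnight culture diluted 1:100 in tryptic soy broth + 1% glucose. Biofilm formed for 24 h at 37 °C. Planktonic cells removed, then compounds added at 256 to 2 µg/mL in TSB for 24 h at 37 °C. Wells washed with PBS, stained with 0.1% crystal violet for 30 min, destained with ethanol, read at OD595. Percent eradication relative to DMSO; unpaired t test.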

Escherichia coli [10] = assay: Antibacterial activity against Escherichia coli ATCC 25922; type: functional
Listeria monocytogenes [11] = assay: Bactericidal activity against Listeria monocytogenes ATCC 19111 incubated for 18 to 20 hrs followed by replating on tryptic soy agar plate and further incubated for 18 to 24 hrs by CLSI-based broth microdilution assay; type: functional
Staphylococcus aureus [12] = assay: Antibacterial activity against methicilline-sensitive Staphylococcus aureus NRS-107 after 18 to 20 hrs by CLSI-based broth microdilution assay; type: functional; how it was run: as §1
Staphylococcus aureus [13] = assay: Antibacterial activity against methicilline-resistant Staphylococcus aureus NRS123 USA400 after 18 to 20 hrs by CLSI-based broth microdilution assay; type: functional; how it was run: as §1
Pseudomonas aeruginosa [14] = assay: Antibacterial activity against Pseudomonas aeruginosa ATCC 27853; type: functional
Streptococcus pneumoniae [15] = assay: Antibacterial activity against cephalosporin-resistant Streptococcus pneumoniae ATCC 51916 after 18 to 20 hrs by CLSI-based broth microdilution assay; type: functional; how it was run: as §1
Escherichia coli [16] = assay: Antibacterial activity against Escherichia coli BW25113; type: functional
Staphylococcus aureus [17] = assay: Bactericidal activity against vancomycin-resistant Staphylococcus aureus 12 incubated for 18 to 20 hrs followed by replating on tryptic soy agar plate and further incubated for 18 to 24 hrs by CLSI-based broth microdilution assay; type: functional
How it was run: (§2)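 MBC: after the broth microdilution MIC (CAMHB, ~5 × 10^5 CFU/mL, 37 °C, 18-20 h), 4 µL from wells without growth plated onto tryptic soy agar. Plates incubated 37 °C for 18-20 h. MBC is the lowest concentration giving 99.9% reduction in growth.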

Staphylococcus aureus [18] = assay: Bactericidal activity against methicilline-resistant Staphylococcus aureus NRS385 USA500 incubated for 18 to 20 hrs followed by replating on tryptic soy agar plate and further incubated for 18 to 24 hrs by CLSI-based broth microdilution assay; type: functional; how it was run: as §2
Staphylococcus aureus [19] = assay: Antibacterial activity against methicilline-sensitive Staphylococcus aureus ATCC 6538 after 18 to 20 hrs by CLSI-based broth microdilution assay; type: functional; how it was run: as §1
Staphylococcus aureus [20] = assay: Bactericidal activity against methicilline-resistant Staphylococcus aureus NRS384 USA300 incubated for 18 to 20 hrs followed by replating on tryptic soy agar plate and further incubated for 18 to 24 hrs by CLSI-based broth microdilution assay; type: functional; how it was run: as §2
Staphylococcus aureus [21] = assay: Bactericidal activity against methicilline-sensitive Staphylococcus aureus ATCC 6538 incubated for 18 to 20 hrs followed by replating on tryptic soy agar plate and further incubated for 18 to 24 hrs by CLSI-based broth microdilution assay; type: functional; how it was run: as §2
[22] = Safety index, ratio of non-toxic concentration for human Caco2 cells to MIC for methicillin-resistant Staphylococcus aureus NRS384 USA300; type: toxicity
How it was run: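 Caco-2 cells exposed to compound in triplicate at 32, 64 and 128 µg/mL for 2 h, then MTS reagent for 4 h, absorbance at OD490. Viability expressed as percent of DMSO control. Highest non-toxic concentration divided by the broth microdilution MIC against MRSA USA300.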

Pseudomonas aeruginosa [23] = assay: Antibacterial activity against Pseudomonas aeruginosa ATCC 15442; type: functional
Staphylococcus aureus [24] = assay: Bactericidal activity against Staphylococcus aureus ATCC BAA42 incubated for 18 to 20 hrs followed by replating on tryptic soy agar plate and further incubated for 18 to 24 hrs by CLSI-based broth microdilution assay; type: functional; how it was run: as §2
Pseudomonas aeruginosa [25] = assay: Bactericidal activity against Pseudomonas aeruginosa ATCC 27853; type: functional
Staphylococcus aureus [26] = assay: Antibacterial activity against Staphylococcus aureus ATCC BAA42 after 18 to 20 hrs by CLSI-based broth microdilution assay; type: functional; how it was run: as §1
Pseudomonas aeruginosa [27] = assay: Bactericidal activity against Pseudomonas aeruginosa ATCC 15442; type: functional
Staphylococcus aureus [28] = assay: Bactericidal activity against methicillin-resistant Staphylococcus aureus USA400 assessed as reduction in bacterial burden at 5 times MIC after 4 hrs by time kill assay; type: functional, organism-based
[29] = system: Staphylococcus epidermidis; assay: Bactericidal activity against methicillin-resistant Staphylococcus epidermidis NRS101 incubated for 18 to 20 hrs followed by replating on tryptic soy agar plate and further incubated for 18 to 24 hrs by CLSI-based broth microdilution assay; type: functional
Staphylococcus aureus [30] = assay: Antibacterial activity against vancomycin-resistant Staphylococcus aureus 12 after 18 to 20 hrs by CLSI-based broth microdilution assay; type: functional; how it was run: as §1
Enterococcus faecium [31] = assay: Bactericidal activity against vancomycin-resistant Enterococcus faecium ATCC 700221 incubated for 18 to 20 hrs followed by replating on tryptic soy agar plate and further incubated for 18 to 24 hrs by CLSI-based broth microdilution assay; type: functional; how it was run: as §2
Staphylococcus aureus [32] = assay: Antibacterial activity against methicillin-resistant Staphylococcus aureus NRS384 USA300 after 18 to 20 hrs by broth microdilution assay; type: functional; how it was run: as §1
[33] = Aqueous solubility of the compound in phosphate buffered saline assessed as concentration that produces no precipitate measured as OD at 540 nm; type: physicochemical
Enterococcus faecalis = assay: Antibacterial activity against vancomycin-resistant Enterococcus faecalis ATCC 51299 after 18 to 20 hrs by CLSI-based broth microdilution assay; type: functional; how it was run: as §1
Escherichia coli [34] = assay: Antibacterial activity against TolC-deficient Escherichia coli JW55031; type: functional
Streptococcus pneumoniae [35] = assay: Bactericidal activity against methicillin-resistant Streptococcus pneumoniae ATCC 700677 incubated for 18 to 20 hrs followed by replating on tryptic soy agar plate and further incubated for 18 to 24 hrs by CLSI-based broth microdilution assay; type: functional; how it was run: as §2

C/C(=N\NC(=N)N)c1sc(-c2ccc(N3CCCCC3)cc2)nc1C gave an MIC (Acinetobacter baumannii [1]) of 32 µg/mL (≈ 89.8 µM), an MIC (Listeria monocytogenes [2]) of 8 µg/mL (≈ 22.4 µM) and an MIC [3] of 8 µg/mL (≈ 22.4 µM). For the same compound, the MBC (Acinetobacter baumannii [4]) was 64 µg/mL (≈ 180 µM), the MIC (Streptococcus pneumoniae [5]) was 8 µg/mL (≈ 22.4 µM) and the MIC (Enterococcus faecium [6]) was 8 µg/mL (≈ 22.4 µM). For the same compound, the MIC (Staphylococcus aureus [7]) was 8 µg/mL (≈ 22.4 µM), the MBC (Escherichia coli [8]) was 64 µg/mL (≈ 180 µM) and the “inhibition (INH)” value (Staphylococcus aureus [9]) was 72%. For the same compound, the MIC (Escherichia coli [10]) was 64 µg/mL (≈ 180 µM), the MBC (Listeria monocytogenes [11]) was 16 µg/mL (≈ 44.9 µM) and the MIC (Staphylococcus aureus [12]) was 4 µg/mL (≈ 11.2 µM). For the same compound, the MIC (Staphylococcus aureus [13]) was 8 µg/mL (≈ 22.4 µM), the MIC (Pseudomonas aeruginosa [14]) was > 64 µg/mL and the MIC (Streptococcus pneumoniae [15]) was 8 µg/mL (≈ 22.4 µM). For the same compound, the MIC (Escherichia coli [16]) was 32 µg/mL (≈ 89.8 µM), the MBC (Staphylococcus aureus [17]) was 16 µg/mL (≈ 44.9 µM) and the MBC (Staphylococcus aureus [18]) was 32 µg/mL (≈ 89.8 µM). It also gave an MIC (Staphylococcus aureus [19]) of 4 µg/mL (≈ 11.2 µM), an MBC (Staphylococcus aureus [20]) of 16 µg/mL (≈ 44.9 µM) and an MBC (Staphylococcus aureus [21]) of 8 µg/mL (≈ 22.4 µM). For the same compound, the selectivity ratio [22] was 16, the MIC (Pseudomonas aeruginosa [23]) was > 64 µg/mL and the MBC (Staphylococcus aureus [24]) was 16 µg/mL (≈ 44.9 µM). For the same compound, the MBC (Pseudomonas aeruginosa [25]) was > 64 µg/mL, the MIC (Staphylococcus aureus [26]) was 4 µg/mL (≈ 11.2 µM) and the MBC (Pseudomonas aeruginosa [27]) was > 64 µg/mL. The inhibition (Staphylococcus aureus [28]) was “Active”, the MBC [29] was 8 µg/mL (≈ 22.4 µM) and the MIC (Staphylococcus aureus [30]) was 4 µg/mL (≈ 11.2 µM). It also gave an MBC (Enterococcus faecium [31]) of 32 µg/mL (≈ 89.8 µM), an MIC (Staphylococcus aureus [32]) of 4 µg/mL (≈ 11.2 µM) and a solubility kinetic [33] of 480 µM (≈ 171 µg/mL). The MIC (Enterococcus faecalis) was 16 µg/mL (≈ 44.9 µM), the MIC (Escherichia coli [34]) was 32 µg/mL (≈ 89.8 µM) and the MBC (Streptococcus pneumoniae [35]) was 16 µg/mL (≈ 44.9 µM).

C/C(=N\NC(=N)N)c1sc(-c2ccc(N3CCCC(C)C3)cc2)nc1C (configuration not stated) showed an MIC (Acinetobacter baumannii [1]) of 32 µg/mL (≈ 86.4 µM), an MIC (Listeria monocytogenes [2]) of 2 µg/mL (≈ 5.4 µM) and an MIC [3] of 4 µg/mL (≈ 10.8 µM). For the same compound, the MBC (Acinetobacter baumannii [4]) was 32 µg/mL (≈ 86.4 µM), the MIC (Streptococcus pneumoniae [5]) was 8 µg/mL (≈ 21.6 µM) and the MIC (Enterococcus faecium [6]) was 4 µg/mL (≈ 10.8 µM). The MIC (Staphylococcus aureus [7]) was 8 µg/mL (≈ 21.6 µM), the MBC (Escherichia coli [8]) was 32 µg/mL (≈ 86.4 µM) and the “inhibition (INH)” value (Staphylococcus aureus [9]) was 50%. For the same compound, the MIC (Escherichia coli [10]) was 16 µg/mL (≈ 43.2 µM), the MBC (Listeria monocytogenes [11]) was 8 µg/mL (≈ 21.6 µM) and the MIC (Staphylococcus aureus [12]) was 8 µg/mL (≈ 21.6 µM). The MIC (Staphylococcus aureus [13]) was 8 µg/mL (≈ 21.6 µM), the MIC (Pseudomonas aeruginosa [14]) was > 64 µg/mL and the MIC (Streptococcus pneumoniae [15]) was 8 µg/mL (≈ 21.6 µM). The MIC (Escherichia coli [16]) was 32 µg/mL (≈ 86.4 µM), the MBC (Staphylococcus aureus [17]) was 8 µg/mL (≈ 21.6 µM) and the MBC (Staphylococcus aureus [18]) was 16 µg/mL (≈ 43.2 µM). It also gave an MIC (Staphylococcus aureus [19]) of 8 µg/mL (≈ 21.6 µM), an MBC (Staphylococcus aureus [20]) of 16 µg/mL (≈ 43.2 µM) and an MBC (Staphylococcus aureus [21]) of 16 µg/mL (≈ 43.2 µM). The selectivity ratio [22] was 8, the MIC (Pseudomonas aeruginosa [23]) was > 64 µg/mL and the MBC (Staphylococcus aureus [24]) was 16 µg/mL (≈ 43.2 µM). The MBC (Pseudomonas aeruginosa [25]) was > 64 µg/mL, the MIC (Staphylococcus aureus [26]) was 8 µg/mL (≈ 21.6 µM) and the MBC (Pseudomonas aeruginosa [27]) was > 64 µg/mL. For the same compound, the inhibition (Staphylococcus aureus [28]) was “Active”, the MBC [29] was 8 µg/mL (≈ 21.6 µM) and the MIC (Staphylococcus aureus [30]) was 8 µg/mL (≈ 21.6 µM). It also gave an MBC (Enterococcus faecium [31]) of 32 µg/mL (≈ 86.4 µM), an MIC (Staphylococcus aureus [32]) of 4 µg/mL (≈ 10.8 µM) and a solubility kinetic [33] of 435 µM (≈ 161 µg/mL). The MIC (Enterococcus faecalis) was 8 µg/mL (≈ 21.6 µM), the MIC (Escherichia coli [34]) was 8 µg/mL (≈ 21.6 µM) and the MBC (Streptococcus pneumoniae [35]) was 32 µg/mL (≈ 86.4 µM).
